Consider 14 molecules from PubChem BioAssay.

Experiment [1] is described as follows: Her2 expression decrease, cell viability multiplex – SKBR3 breast tumor cells, AlphaScreen, ATP viability, primary screen (AID 461;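 active means Her2 level under about 52% in both replicate screens, with viability over 70% of control, limit read from the data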;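 on Her2 level: lower value means less Her2 protein in the cells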;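 on viability: percent of carrier control wells set as 100% viability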). The conditions noted are these: SKBR3 Her2 protein level, 18-24 h, measured here: SKBR3 viability, ATP luminescence, at 10 µM. In general terms: Bead proximity is the source of the signal in Alpha formats.
Experiment [2] deals with Receptor tyrosine-protein kinase erbB-2 (Homo sapiens) (UniProt P04626). The description is as above. The conditions noted are these: 18-24 h, at 10 µM, stronger effect = lower value.
Receptor tyrosine-protein kinase erbB-2 (Homo sapiens), sequence (P04626 whole entry, looked up): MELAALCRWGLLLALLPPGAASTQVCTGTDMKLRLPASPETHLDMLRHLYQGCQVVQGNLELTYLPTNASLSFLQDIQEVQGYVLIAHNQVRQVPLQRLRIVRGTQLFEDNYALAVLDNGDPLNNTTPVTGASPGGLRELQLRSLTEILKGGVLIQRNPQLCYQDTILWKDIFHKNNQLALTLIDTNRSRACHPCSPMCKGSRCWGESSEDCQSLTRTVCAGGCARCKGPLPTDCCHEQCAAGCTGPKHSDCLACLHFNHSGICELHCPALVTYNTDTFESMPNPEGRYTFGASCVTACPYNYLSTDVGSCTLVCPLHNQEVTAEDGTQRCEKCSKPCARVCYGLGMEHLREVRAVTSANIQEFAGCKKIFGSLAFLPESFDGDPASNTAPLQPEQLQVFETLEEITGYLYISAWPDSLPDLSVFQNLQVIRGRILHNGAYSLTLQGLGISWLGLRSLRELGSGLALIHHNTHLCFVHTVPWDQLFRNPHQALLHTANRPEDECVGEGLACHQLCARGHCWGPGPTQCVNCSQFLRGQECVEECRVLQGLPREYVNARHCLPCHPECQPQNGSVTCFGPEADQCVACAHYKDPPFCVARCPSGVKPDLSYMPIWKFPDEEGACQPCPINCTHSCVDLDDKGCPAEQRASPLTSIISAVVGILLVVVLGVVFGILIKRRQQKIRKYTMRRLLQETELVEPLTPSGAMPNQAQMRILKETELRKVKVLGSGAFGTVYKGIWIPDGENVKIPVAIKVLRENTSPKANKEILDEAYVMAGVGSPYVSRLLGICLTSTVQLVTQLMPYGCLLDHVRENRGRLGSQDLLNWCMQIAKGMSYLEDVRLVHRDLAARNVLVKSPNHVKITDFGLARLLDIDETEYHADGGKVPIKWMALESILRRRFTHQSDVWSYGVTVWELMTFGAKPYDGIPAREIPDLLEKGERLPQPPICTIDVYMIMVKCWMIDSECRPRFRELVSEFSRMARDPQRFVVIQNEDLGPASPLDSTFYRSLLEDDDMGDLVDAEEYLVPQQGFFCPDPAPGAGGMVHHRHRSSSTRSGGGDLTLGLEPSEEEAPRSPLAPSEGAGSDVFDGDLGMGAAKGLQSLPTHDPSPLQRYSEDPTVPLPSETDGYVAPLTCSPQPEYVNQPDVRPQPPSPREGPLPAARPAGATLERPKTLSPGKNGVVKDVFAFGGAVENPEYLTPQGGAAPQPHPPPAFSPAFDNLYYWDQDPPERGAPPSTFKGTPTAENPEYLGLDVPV
The nature of experiment [3]: reduced viability of SK-BR-3 breast cancer cells – cell-based, 24 h, human, pilot screen (AID 572;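 active means viability at or below 10% of carrier control in both of two separate runs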;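 further: compound exposure lasted between 18 and 24 h rather than exactly 24 h; 100% = carrier-treated control wells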). The settings on record: SK-BR-3 viability, CellTiter-Glo luminescence, at 10 µM, stronger effect = lower value. (In general: Cellular ATP, detected with luciferase, serves as a proxy for viable cell number.)
Experiment [4] in a line: HUVEC growth inhibition – cell-based, human, primary screen (AID 575;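 active means viability at or below 30% in both replicate assays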;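 further: 100% = median of untreated cell wells with 0.1% DMSO on each plate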). The conditions noted are these: HUVEC proliferation, CellTiter-Glo luminescence, 72 h; at 10 µM; stronger effect = lower value. An outline of the steps: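 Timing: 72 h treatment at 37 °C; material: HUVEC primary cells; technique: CellTiter-Glo luminescence measuring cellular ATP; controls: vehicle and MePR control wells; measure: percent of median DMSO-control luminescence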

A short description of experiment [5]: H69AR cell proliferation blockers – human, duplicate replicates, primary screen (AID 580).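 Further: 100% = mean luminescence of untreated wells and 0% = no signal.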 The settings on record: H69AR lung tumor cells viability, ATP luminescence, 72 h; at 10 µM; stronger effect = lower value.
Experiment [6] can be described thus: MRP1 drug-resistance reversers in H69AR cells – cell-based, doxorubicin co-treatment, pilot screen (AID 601;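 active means viability loss from added drug above about 55%, and viability with drug at most 40%, in both replicates, limit read from the data, passing the limit was not always enough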). The settings on record: CellTiter-Glo, 72 h, at 10 µM; for differential viability (reversal): stronger effect = higher value.
A short description of experiment [7]: yeast transport mutant growth inhibition pilot in 384-well plates, post-Golgi transport modulator project (AID 636; in the data active means inhibition above about 31%). The conditions noted are these: absorbance 615 nm, about 18 h, stronger effect = higher value.
Experiment [8] can be described thus: growth suppression of yeast trafficking mutant, preliminary HTS, modulators of trafficking downstream of Golgi apparatus project, 1536-format plate, OD 615 nm (AID 637; in the data active means inhibition above about 30%). The conditions noted are these: yeast transport mutant growth, absorbance 615 nm, 18 h; stronger effect = higher value.
Where [9] appears, read: H69AR cells + 2 uM doxorubicin, measured here: viability with 2 uM doxorubicin, stronger effect = lower value.
[10] abbreviates: H69AR cells, compound alone cytotoxicity.

The source made the active and inactive calls.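 How the source made its calls, unless noted: active means viability at or under a set limit in both replicates, limit being median viability minus 3 SD (cut at about 48% in these data, passing the limit was not always enough); inconclusive means at or under the limit in just one replicate; inactive means at or above the limit in both replicates.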

In general, viability refers to a read-out of living cells in per cent, often relative to untreated cells. Usually inhibition stands for the change of the read-out against control, counted positive when it falls. Turning to `CCCS(=O)(=O)N1CCC(C(=O)N2CCCC2)CC1`, the viability in experiment [1] is 112%; in experiment [3] it was 112% (inactive); in experiment [4], 115% (inactive); in experiment [5] it was 95% (inactive); in experiment [6] (setting [9]) it was 91.1%; in experiment [6] (setting [10]), 95%. For the same molecule, in experiment [2], the Her2 level was 93% (inactive). Besides, in experiment [6] (H69AR cells + 2 uM doxorubicin), the differential viability (reversal) was 3.92% (inactive). Moreover, the inhibition in experiment [7] was -3.55% (inactive); in experiment [8], -0.82% (inactive).

Regarding `CC(=O)Nc1ccc(OCC(O)CN2CCN(c3cccc(Cl)c3)CC2)cc1` (stereo not given), the viability in experiment [1] is 76.5%; in experiment [3], 76.5% (inactive); in experiment [4], 79.5% (inactive); in experiment [5], 88.4% (inactive); in experiment [6] (setting [9]) it was 81.5%; in experiment [6] (setting [10]) it was 88.4%. Further, the Her2 level in experiment [2] was 82% (inactive). Moreover, in experiment [6] (H69AR cells + 2 uM doxorubicin), the differential viability (reversal) was 6.8% (inactive). Also, the inhibition in experiment [7] was -7.84% (inactive); in experiment [8] it was 5.74% (inactive).

Consider `CCC(C)NC(=O)C1(C)CCC(=O)N1CCc1ccc(OC)c(OC)c1` (stereo not given), for which the viability in experiment [1] is 104%; in experiment [3], 104% (inactive); in experiment [4] it was 95.4% (inactive); in experiment [5] it was 86.1% (inactive); in experiment [6] (setting [9]), 94.2%; in experiment [6] (setting [10]), 86.1%. Besides, in experiment [2], the Her2 level was 95% (inactive). Also, the differential viability (reversal) in experiment [6] (H69AR cells + 2 uM doxorubicin) was -8.14% (inactive). Further, the inhibition is -1.04% (inactive) in experiment [7] and -1.27% (inactive) in experiment [8].

For `Cc1cc(=O)oc2cc(Oc3ncccn3)ccc12`, the viability in experiment [1] is 98%; in experiment [3] it was 98% (inactive); in experiment [4], 101% (inactive); in experiment [5], 83% (inactive); in experiment [6] (setting [9]) it was 89.4%; in experiment [6] (setting [10]) it was 83%. Moreover, the Her2 level in experiment [2] is 106% (inactive). In addition, the differential viability (reversal) in experiment [6] (H69AR cells + 2 uM doxorubicin) was -6.5% (inactive). Further, the inhibition was -8.4% (inactive) in experiment [7] and 16.7% (inactive) in experiment [8].

Regarding `Cc1ccc(CCC(=O)Nc2ccc(S(N)(=O)=O)cc2)o1`, the viability in experiment [1] was 87.5%; in experiment [3], 87.5% (inactive); in experiment [4] it was 98.4% (inactive); in experiment [5], 109% (inactive); in experiment [6] (setting [9]), 101%; in experiment [6] (setting [10]) it was 109%. The Her2 level in experiment [2] was 116% (inactive). Also, the differential viability (reversal) in experiment [6] (H69AR cells + 2 uM doxorubicin) was 7.87% (inactive). Further, the inhibition was 1.33% (inactive) in experiment [7] and 6.23% (inactive) in experiment [8].

As to `COc1ccc(-c2cc(C(=O)N3CCN(Cc4ccccc4)CC3)no2)cc1OC`, the viability was 99% in experiment [1]; 99% (inactive) in experiment [3]; 81.5% (inactive) in experiment [4]; 98.5% (inactive) in experiment [5]; 77.8% in experiment [6] (setting [9]); 98.5% in experiment [6] (setting [10]). The Her2 level in experiment [2] was 64.5% (inactive). For the same molecule, the differential viability (reversal) in experiment [6] (H69AR cells + 2 uM doxorubicin) is 20.8% (inactive). In addition, the inhibition is -5.68% (inactive) in experiment [7] and 9% (inactive) in experiment [8].

Turning to `COc1cccc(Oc2cn[nH]c2-c2ccc(O)cc2O)c1`, the viability in experiment [1] was 104%; in experiment [3], 104% (inactive); in experiment [4], 65.9% (inactive); in experiment [5], 89.5% (inactive); in experiment [6] (setting [9]), 98.4%; in experiment [6] (setting [10]), 89.5%. Besides, the Her2 level in experiment [2] is 122% (inactive). For the same molecule, the differential viability (reversal) in experiment [6] (H69AR cells + 2 uM doxorubicin) was -8.96% (inactive). Besides, the inhibition in experiment [7] was 0.26% (inactive); in experiment [8], -5% (inactive).

Take `CCOC(=O)c1ccccc1NC(=O)c1cc2sccc2n1C`: the viability was 90% in experiment [1]; 90% (inactive) in experiment [3]; 70.5% (inactive) in experiment [4]; 81% (inactive) in experiment [5]; 77% in experiment [6] (setting [9]); 81% in experiment [6] (setting [10]). The Her2 level in experiment [2] was 96% (inactive). In experiment [6] (H69AR cells + 2 uM doxorubicin), the differential viability (reversal) is 3.9% (inactive). Also, the inhibition in experiment [7] was 1.23% (inactive); in experiment [8] it was -2.38% (inactive).

For `NC(=O)C(Cc1ccccc1)NS(=O)(=O)c1ccc(N2CCCC2=O)cc1` (stereo not given), the viability is 90.5% in experiment [1]; 90.5% (inactive) in experiment [3]; 108% (inactive) in experiment [4]; 101% (inactive) in experiment [5]; 90% in experiment [6] (setting [9]); 101% in experiment [6] (setting [10]). The Her2 level in experiment [2] was 92% (inactive). For the same molecule, in experiment [6] (H69AR cells + 2 uM doxorubicin), the differential viability (reversal) was 10.9% (inactive). Besides, the inhibition was -3.87% (inactive) in experiment [7] and 1.48% (inactive) in experiment [8].

Take `O=C(NCc1ccco1)C(c1ccco1)N(C(=O)Cn1nnc2ccccc21)c1ccc2c(c1)CCC2` (stereo not given): the viability in experiment [1] was 95.5%; in experiment [3] it was 95.5% (inactive); in experiment [4] it was 89.7% (inactive); in experiment [5], 99.8% (inactive); in experiment [6] (setting [9]) it was 91.2%; in experiment [6] (setting [10]), 99.8%. In experiment [2], the Her2 level is 92.5% (inactive). For the same molecule, the differential viability (reversal) in experiment [6] (H69AR cells + 2 uM doxorubicin) is 8.6% (inactive). The inhibition in experiment [7] is -2.8% (inactive); in experiment [8] it was -5.97% (inactive).

On to `CCCSc1nc2c(c(=O)[nH]c(=O)n2C)n1CCc1ccccc1`, for which the viability is 89.5% in experiment [1]; 89.5% (inactive) in experiment [3]; 83.8% (inactive) in experiment [4]; 86.8% (inactive) in experiment [5]; 96.6% in experiment [6] (setting [9]); 86.8% in experiment [6] (setting [10]). Further, the Her2 level in experiment [2] was 92% (inactive). Also, the differential viability (reversal) in experiment [6] (H69AR cells + 2 uM doxorubicin) is -9.79% (inactive). The figures for the inhibition in experiment [7] and in experiment [8] were -7.47% (inactive) and 7.42% (inactive), respectively.

With `Cn1c(=O)c2[nH]c(NCC3CCCO3)nc2n(-c2ccccc2)c1=O` (stereo not given), the viability in experiment [1] was 94.5%; in experiment [3], 94.5% (inactive); in experiment [4], 116% (inactive); in experiment [5] it was 102% (inactive); in experiment [6] (setting [9]), 91.5%; in experiment [6] (setting [10]), 102%. Moreover, in experiment [2], the Her2 level is 81% (inactive). Further, the differential viability (reversal) in experiment [6] (H69AR cells + 2 uM doxorubicin) is 10.4% (inactive). For the same molecule, the inhibition in experiment [7] was -4.87% (inactive); in experiment [8], 3.67% (inactive).

Consider `CCOC(=O)N1CCN(c2c(NCCCOC(C)C)c(=O)c2=O)CC1`, for which the viability in experiment [1] was 97.5%; in experiment [3], 97.5% (inactive); in experiment [4] it was 86.8% (inactive); in experiment [5], 97.5% (inactive); in experiment [6] (setting [9]), 89.8%; in experiment [6] (setting [10]), 97.5%. In experiment [2], the Her2 level is 90% (inactive). The differential viability (reversal) in experiment [6] (H69AR cells + 2 uM doxorubicin) was 7.67% (inactive). In addition, the figures for the inhibition in experiment [7] and in experiment [8] were -3.47% (inactive) and -0.98% (inactive), respectively.

As for `Cc1nnc2sc(-c3cccc(NC(=O)c4cccnc4)c3)nn12`, the viability in experiment [1] is 87.5%; in experiment [3], 87.5% (inactive); in experiment [4] it was 90.2% (inactive); in experiment [5] it was 87.8% (inactive); in experiment [6] (setting [9]) it was 96.7%; in experiment [6] (setting [10]), 87.8%. Moreover, the Her2 level in experiment [2] was 104% (inactive). Besides, the differential viability (reversal) in experiment [6] (H69AR cells + 2 uM doxorubicin) is -8.91% (inactive). The inhibition in experiment [7] is -2.7% (inactive); in experiment [8], 36.7% (active).
